# Calls of active or inactive are those of the source. The calls are words filed in the database; no cut-off is given here.
# Assays:
# [1] = target: T1, Galanin receptor type 2 (Homo sapiens) (UniProt O43603); assay: Displacement of [125I]-Tyr9-galanin from GalR2 at 10 uM after 1 hr
# T1 sequence (whole entry): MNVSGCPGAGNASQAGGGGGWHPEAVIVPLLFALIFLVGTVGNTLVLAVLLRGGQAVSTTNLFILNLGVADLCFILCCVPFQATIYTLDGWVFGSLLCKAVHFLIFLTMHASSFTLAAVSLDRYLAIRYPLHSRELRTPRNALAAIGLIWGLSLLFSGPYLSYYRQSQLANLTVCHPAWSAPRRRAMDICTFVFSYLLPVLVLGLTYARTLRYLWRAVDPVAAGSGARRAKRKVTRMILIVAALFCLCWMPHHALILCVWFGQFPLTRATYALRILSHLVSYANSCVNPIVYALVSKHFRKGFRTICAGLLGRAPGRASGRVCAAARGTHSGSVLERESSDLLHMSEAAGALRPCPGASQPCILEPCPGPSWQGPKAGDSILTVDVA
# Summary of the method: (§1)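 Single-point radioligand binding inhibition on receptor membrane preparations, test peptide at 10 μM. Radioligands are [125I]Tyr9-galanin for GALR1–3, [125I]-prolactin-releasing peptide-20 for PrRPR, and (d-[125I]Tyr1, MePhe3)-NPFF for NPFFR1 and NPFFR2. Read-out is % inhibition of specific binding, mean of duplicate analyses.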
# [2] = target: T2, Galanin receptor type 1 (Homo sapiens) (UniProt P47211); assay: Displacement of [125I]-Tyr9-galanin from GalR1 at 10 uM after 1 hr; summary of the method: as §1
# T2 sequence (whole entry): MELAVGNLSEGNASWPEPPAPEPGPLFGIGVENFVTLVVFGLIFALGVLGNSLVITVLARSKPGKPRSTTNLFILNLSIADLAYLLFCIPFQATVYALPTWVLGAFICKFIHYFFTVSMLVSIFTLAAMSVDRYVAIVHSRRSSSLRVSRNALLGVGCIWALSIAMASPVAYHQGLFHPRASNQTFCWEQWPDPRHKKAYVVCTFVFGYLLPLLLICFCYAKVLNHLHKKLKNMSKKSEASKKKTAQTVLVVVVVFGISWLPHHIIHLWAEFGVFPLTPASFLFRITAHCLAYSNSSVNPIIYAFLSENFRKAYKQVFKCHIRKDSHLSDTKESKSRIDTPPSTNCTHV
# [3] = tested on: Rattus norvegicus; assay: Increase of luteinizing hormone level in Wistar-imamichi rat plasma at 0.25 nmol, administered intracerebroventricularly in preoptic area after 3 hrs measured every 6 mins by double-antibody radioimmunoassay; assay type: functional, organism-based
# Summary of the method: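 Male rats given 0.25 nmol peptide into the preoptic area. Blood sampled every 6 min over 3 h; plasma LH expressed as area under the curve. Mean ± SEM of five or more experiments.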
# [4] = species: Rattus norvegicus; assay: Increase of GnRH release in Wistar-imamichi rat median eminence at 1 uM after 30 mins by double-antibody radioimmunoassay; assay type: functional
# Summary of the method: (§2)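 Rat median eminence incubated in vitro with peptide. Released GnRH quantified by double-antibody radioimmunoassay with [125I]-labeled GnRH; mean ± SEM of triplicate or more experiments.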
# [5] = target: T3, Neuropeptide FF receptor 2 (Homo sapiens, UniProt Q9Y5X5); assay: Agonist activity at NPFFR2 expressed in CHO cells assessed as inhibition of forskolin-induced cAMP accumulation at up to 100 uM after 30 mins
# T3 sequence (Q9Y5X5 whole entry): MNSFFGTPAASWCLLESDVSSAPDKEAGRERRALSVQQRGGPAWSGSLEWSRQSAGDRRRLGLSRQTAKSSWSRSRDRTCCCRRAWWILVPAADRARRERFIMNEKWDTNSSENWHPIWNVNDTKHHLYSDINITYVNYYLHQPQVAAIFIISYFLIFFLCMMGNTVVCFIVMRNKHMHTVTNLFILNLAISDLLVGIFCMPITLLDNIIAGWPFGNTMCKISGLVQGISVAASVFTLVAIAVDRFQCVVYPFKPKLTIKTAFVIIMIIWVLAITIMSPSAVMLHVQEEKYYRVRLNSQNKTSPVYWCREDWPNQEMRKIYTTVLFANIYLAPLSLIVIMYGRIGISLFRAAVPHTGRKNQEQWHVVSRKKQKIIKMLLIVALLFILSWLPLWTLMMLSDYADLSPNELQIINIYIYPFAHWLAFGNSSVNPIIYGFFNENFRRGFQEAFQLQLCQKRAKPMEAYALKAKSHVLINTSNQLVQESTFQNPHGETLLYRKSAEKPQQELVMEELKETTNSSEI
# [6] = target: T3, Neuropeptide FF receptor 2; assay: Displacement of (D-[125I]Tyr1, MePhe3)-NPFF from NPFFR2 at 10 uM after 2 hrs; summary of the method: as §1
# [7] = target: T4, Neuropeptide FF receptor 1 (Homo sapiens, UniProt Q9GZQ6); assay: Agonist activity at NPFFR1 expressed in HEK293T cells co-expressing Gqi5 assessed as increase of intracellular calcium mobilization at 0.24 uM after 1 hr; assay type: functional, cell-based; conditions: HEK-293T
# T4 sequence (Q9GZQ6 whole entry): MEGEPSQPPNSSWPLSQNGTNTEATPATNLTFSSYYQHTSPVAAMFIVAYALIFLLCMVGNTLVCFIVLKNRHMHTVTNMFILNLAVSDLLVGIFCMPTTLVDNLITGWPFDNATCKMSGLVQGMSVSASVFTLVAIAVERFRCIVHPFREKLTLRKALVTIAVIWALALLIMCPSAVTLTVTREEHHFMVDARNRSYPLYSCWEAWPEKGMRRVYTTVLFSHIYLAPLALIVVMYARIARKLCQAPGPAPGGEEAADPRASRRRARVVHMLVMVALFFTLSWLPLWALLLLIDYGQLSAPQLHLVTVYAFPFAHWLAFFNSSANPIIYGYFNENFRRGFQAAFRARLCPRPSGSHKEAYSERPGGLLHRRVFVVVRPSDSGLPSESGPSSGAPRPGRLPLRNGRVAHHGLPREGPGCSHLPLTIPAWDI
# [8] = target: T4, Neuropeptide FF receptor 1; assay: Agonist activity at NPFFR1 expressed in CHO cells assessed as inhibition of forskolin-induced cAMP accumulation at up to 100 uM after 30 mins
# [9] = target: T3, Neuropeptide FF receptor 2; assay: Agonist activity at NPFFR2 expressed in HEK293T cells co-expressing Gqi5 assessed as increase of intracellular calcium mobilization after 1 hr; assay type: functional, cell-based; conditions: HEK-293T
# [10] = target: T4, Neuropeptide FF receptor 1; assay: Displacement of (D-[125I]Tyr1, MePhe3)-NPFF from NPFFR1 at 10 uM after 2 hrs; summary of the method: as §1
# [11] = target: T5, Prolactin-releasing peptide receptor (Homo sapiens) (UniProt P49683); assay: Displacement of [125I]-prolactin releasing peptide-20 from PrRPR at 10 uM after 30 mins; summary of the method: as §1
# T5 sequence (whole entry): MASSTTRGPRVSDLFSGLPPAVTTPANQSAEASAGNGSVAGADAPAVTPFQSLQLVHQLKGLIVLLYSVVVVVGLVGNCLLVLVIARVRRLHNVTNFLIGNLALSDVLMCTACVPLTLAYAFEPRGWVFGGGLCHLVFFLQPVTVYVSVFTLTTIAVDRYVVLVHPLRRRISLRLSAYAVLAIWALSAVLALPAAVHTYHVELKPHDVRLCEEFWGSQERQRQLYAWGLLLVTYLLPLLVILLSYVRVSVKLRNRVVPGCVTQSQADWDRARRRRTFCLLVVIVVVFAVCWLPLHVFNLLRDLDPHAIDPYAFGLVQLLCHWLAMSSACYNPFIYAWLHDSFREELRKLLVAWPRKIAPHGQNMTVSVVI
# [12] = target: T6, Galanin receptor type 3 (Homo sapiens) (UniProt O60755); assay: Displacement of [125I]-Tyr9-galanin from GalR3 at 10 uM after 1 hr; summary of the method: as §1
# T6 sequence (whole entry): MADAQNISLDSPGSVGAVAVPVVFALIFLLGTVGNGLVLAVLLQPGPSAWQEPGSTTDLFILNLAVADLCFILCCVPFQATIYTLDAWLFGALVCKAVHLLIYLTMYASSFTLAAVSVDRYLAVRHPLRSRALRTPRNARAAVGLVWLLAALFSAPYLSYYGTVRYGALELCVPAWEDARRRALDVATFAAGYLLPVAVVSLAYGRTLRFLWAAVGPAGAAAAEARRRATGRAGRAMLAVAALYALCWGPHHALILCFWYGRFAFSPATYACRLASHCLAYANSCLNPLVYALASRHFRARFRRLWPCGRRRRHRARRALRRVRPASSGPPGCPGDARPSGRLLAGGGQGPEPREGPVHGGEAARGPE
# [13] = target: T4, Neuropeptide FF receptor 1; assay: Agonist activity at NPFFR1 expressed in HEK293T cells co-expressing Gqi5 assessed as increase of intracellular calcium mobilization after 1 hr; assay type: functional, cell-based; conditions: HEK-293T
# [14] = target: T7, KiSS-1 receptor (Homo sapiens, UniProt Q969F8); assay: Displacement of [125I]kisspeptin-15 from GPR54
# T7 sequence (Q969F8 whole entry): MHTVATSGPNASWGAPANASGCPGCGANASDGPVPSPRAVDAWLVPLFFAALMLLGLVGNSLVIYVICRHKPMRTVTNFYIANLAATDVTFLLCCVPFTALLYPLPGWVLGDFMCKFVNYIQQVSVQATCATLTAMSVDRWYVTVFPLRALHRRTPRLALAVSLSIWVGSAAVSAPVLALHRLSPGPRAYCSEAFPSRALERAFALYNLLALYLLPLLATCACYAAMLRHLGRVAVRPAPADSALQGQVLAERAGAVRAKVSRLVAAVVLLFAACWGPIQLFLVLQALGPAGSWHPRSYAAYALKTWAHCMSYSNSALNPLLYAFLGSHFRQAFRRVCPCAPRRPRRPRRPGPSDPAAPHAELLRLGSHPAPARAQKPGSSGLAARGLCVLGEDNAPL
# [15] = target: T4, Neuropeptide FF receptor 1; assay: Displacement of (D-[125I]Tyr1, MePhe3)-NPFF from NPFFR1 after 2 hrs
# Summary of the method: (§3)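 Dose–response inhibition of (d-[125I]Tyr1, MePhe3)-NPFF binding to NPFFR1 or NPFFR2. IC50 is the concentration giving 50% inhibition of radioligand binding, taken from dose–response curves built from triplicate data points.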
# [16] = target: T3, Neuropeptide FF receptor 2; assay: Displacement of (D-[125I]Tyr1, MePhe3)-NPFF from NPFFR2 after 2 hrs; summary of the method: as §3
# [17] = target: T7, KiSS-1 receptor; assay: Agonist activity at GPR54 expressed in CHO cells assessed as increase of intracellular calcium mobilization at 10 uM after 1 hr; assay type: functional, cell-based
# [18] = species: Rattus norvegicus; assay: Increase of GnRH release in Wistar-imamichi rat median eminence at 0.1 uM after 30 mins by double-antibody radioimmunoassay; assay type: functional; summary of the method: as §2
inhibition [5],Activity [7] [%],inhibition [8],IC50 [14] [nM],IC50 [15] [nM],IC50 [16] [nM],Molecule,Activity [3],also measured
,,,830,,,NC(=O)[C@H](Cc1ccccc1)NC(=O)[C@H](CCCN=C(N)N)NC(=O)C12CC3CC(CC(C3)C1)C2,,
Active,86,Active,,4.7,76,CC(C)C[C@H](NC(=O)CNC(=O)[C@H](Cc1ccccc1)NC(=O)[C@H](CO)NC(=O)[C@H](CC(N)=O)NC(=O)[C@H](Cc1c[nH]c2ccccc12)NC(=O)[C@H](CC(N)=O)NC(=O)[C@@H](N)Cc1ccc(O)cc1)C(=O)N[C@@H](CCCNC(=N)N)C(=O)N[C@@H](Cc1ccccc1)C(N)=O [KISSPEPTIN-10],Active,Activity [18]: Active

# The next lines start with the molecule.
Molecule,inhibition [5],Activity [7] [%],inhibition [8],IC50 [14] [nM],IC50 [15] [nM],IC50 [16] [nM],Activity [3],also measured
CC(C)C[C@H](/C=C/CNC(=O)[C@H](Cc1ccccc1)NC(=O)c1ccc(F)cc1)C(=O)N[C@@H](CCCNC(=N)N)C(=O)N[C@@H](Cc1c[nH]c2ccccc12)C(N)=O,Active,52,Active,,,,Active,Activity [1]: inactive; Activity [2]: inactive; Activity [4]: Active; Activity [6]: 95.7%; Activity [9]: Dose-dependent effect; Activity [10]: 88.3%; Activity [11]: 16.1%; Activity [12]: inactive; Activity [13]: Dose-dependent effect
H-SLAAPQRF-OH,,,,> 30000,1.9,0.79,,
CC(C)C[C@H](NC(=O)CNC(=O)[C@H](Cc1ccccc1)NC(=O)c1ccc(F)cc1)C(=O)N[C@@H](CCCN=C(N)N)C(=O)N[C@@H](Cc1c[nH]c2ccccc12)C(N)=O,,,,,160,1800,,
N=C(N)NCCC[C@H](NC(=O)C12CC3CC(CC(C3)C1)C2)C(=O)N[C@@H](Cc1ccccc1)C(N)=O,,,,,,,,Activity [17]: inactive
CN(C)c1cccc2c(S(=O)(=O)N3CCC[C@H]3C(=O)N[C@@H](CCC(N)=O)C(=O)N[C@@H](CCCNC(=N)N)C(=O)N[C@@H](Cc3ccccc3)C(N)=O)cccc12,,,,16000,,,,Activity [17]: inactive
CC(C)C[C@H](/C=C/CNC(=O)[C@H](Cc1ccccc1)NC(=O)c1ccc(F)cc1)C(=O)N[C@@H](CCCN=C(N)N)C(=O)N[C@@H](Cc1c[nH]c2ccccc12)C(N)=O,,,,,640,2400,,
CC(C)C[C@H](NC(=O)CNC(=O)[C@H](Cc1ccccc1)NC(=O)c1ccc(F)cc1)C(=O)N[C@@H](CCCNC(=N)N)C(=O)N[C@@H](Cc1c[nH]c2ccccc12)C(N)=O,Active,49,Active,,,,Active,Activity [1]: inactive; Activity [2]: inactive; Activity [4]: Active; Activity [6]: 90.7%; Activity [9]: Dose-dependent effect; Activity [10]: 99.4%; Activity [11]: 21.1%; Activity [12]: inactive; Activity [13]: Dose-dependent effect
